Laboratory results taken from ChEMBL document CHEMBL1135918, “Gold(III) complexes with bipyridyl ligands: solution chemistry, cytotoxicity, and DNA binding properties” (J Med Chem, 2002).

Legend:
Format in all cases: functional, cell-based
[1] = tested on: A2780; test: Inhibitory effect of Gold(III) complex, [Au(bipy)-(OH)2]-[PF6] on growth of cisplatin-resistant A2780/R human tumor cell lines
Summary of the method: (§1)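 Human ovarian carcinoma cells (A2780/S; A2780/R derived from it by repeated 1 h weekly exposure to 50 µM; SKOV3) grown exponentially in RPMI1640 with 10% FCS and antibiotics at 37 °C, 5% CO2. Drugs dissolved in sterile bidistilled water, 72 h exposure, growth measured by sulforhodamine B assay. IC50 is the concentration inhibiting growth by 50% versus control.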

[2] = tested on: A2780; test: Inhibitory effect of Gold(III) complex, [Au(bipy)-(OH)2]-[PF6] on growth of cisplatin-sensitive A2780/S human tumor cell lines; summary of the method: as §1
[3] = tested on: CCRF-CEM; test: Inhibitory effect of Gold(III) complex, [Au(bipy)-(OH)2]-[PF6] on growth of cisplatin-resistant CCRF-CEM/R human tumor cell lines
Summary of the method: (§2)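 Human T-lymphoblastoid leukemia CCRF-CEM/S cells, and CCRF-CEM/R cells selected by continuous exposure to rising cisplatin and kept in 10 µM cisplatin. Exponentially growing cells in RPMI1640 with 10% FCS and antibiotics at 37 °C, 5% CO2. Water-dissolved drugs applied for 72 h, growth read by Coulter counter cell counting. IC50 is 50% growth inhibition versus control.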

[4] = tested on: CCRF-CEM; test: Inhibitory effect of Gold(III) complex, [Au(bipy)-(OH)2]-[PF6] on growth of cisplatin-sensitive CCRF-CEM/S human tumor cell lines; summary of the method: as §2
[5] = tested on: SK-OV-3; test: Inhibitory effect of Gold(III) complex, [Au(bipy)-(OH)2]-[PF6] on growth of cisplatin-resistant SKOV3 human tumor cell lines; summary of the method: as §1
[6] = tested on: A2780; test: Inhibitory effect of Gold(III) complex, [Au(bipy-H)(OH)]-[PF6] on growth of cisplatin-resistant A2780/R human tumor cell lines; summary of the method: as §1
[7] = tested on: A2780; test: Inhibitory effect of Gold(III) complex, [Au(bipy-H)(OH)]-[PF6] on growth of cisplatin-sensitive A2780/S human tumor cell lines; summary of the method: as §1
[8] = tested on: CCRF-CEM; test: Inhibitory effect of Gold(III) complex, [Au(bipy-H)(OH)]-[PF6] on growth of cisplatin-resistant CCRF-CEM/R human tumor cell lines; summary of the method: as §2
[9] = tested on: CCRF-CEM; test: Inhibitory effect of Gold(III) complex, [Au(bipy-H)(OH)]-[PF6] on growth of cisplatin-sensitive CCRF-CEM/S human tumor cell lines; summary of the method: as §2
[10] = tested on: SK-OV-3; test: Inhibitory effect of Gold(III) complex, [Au(bipy-H)(OH)]-[PF6] on growth of cisplatin-resistant SKOV3 human tumor cell lines; summary of the method: as §1
[11] = tested on: A2780; test: Inhibitory effect of Gold(III) complex, 2,2' bipy on growth of cisplatin-resistant A2780/R human tumor cell lines; summary of the method: as §1
[12] = tested on: A2780; test: Inhibitory effect of Gold(III) complex, 2,2' bipy on growth of cisplatin-sensitive A2780/S human tumor cell lines; summary of the method: as §1
[13] = tested on: CCRF-CEM; test: Inhibitory effect of Gold(III) complex, 2,2' bipy on growth of cisplatin-resistant CCRF-CEM/R human tumor cell lines; summary of the method: as §2
[14] = tested on: CCRF-CEM; test: Inhibitory effect of Gold(III) complex, 2,2' bipy on growth of cisplatin-sensitive CCRF-CEM/S human tumor cell lines; summary of the method: as §2
[15] = tested on: SK-OV-3; test: Inhibitory effect of Gold(III) complex, 2,2' bipy on growth of cisplatin-resistant SKOV3 human tumor cell lines; summary of the method: as §1
[16] = tested on: A2780; test: Inhibitory effect of Gold(III) complex, CDDP on growth of cisplatin-resistant A2780/R human tumor cell lines; summary of the method: as §1
[17] = tested on: A2780; test: Inhibitory effect of Gold(III) complex, CDDP on growth of cisplatin-sensitive A2780/S human tumor cell lines; summary of the method: as §1
[18] = tested on: CCRF-CEM; test: Inhibitory effect of Gold(III) complex, CDDP on growth of cisplatin-resistant CCRF-CEM/R human tumor cell lines; summary of the method: as §2
[19] = tested on: CCRF-CEM; test: Inhibitory effect of Gold(III) complex, CDDP on growth of cisplatin-sensitive CCRF-CEM/S human tumor cell lines; summary of the method: as §2
[20] = tested on: SK-OV-3; test: Inhibitory effect of Gold(III) complex, CDDP on growth of cisplatin-resistant SKOV3 human tumor cell lines; summary of the method: as §1

Molecule: pyrido[1',2':3,4]imidazo[1,5-a]pyridinediium-6,6-diol(gold(III)complex) with Phosphorous hexa fluoride
- IC50 [1]: 24.1 µM
- IC50 [2]: 8.8 µM
- IC50 [3]: 58.6 µM
- IC50 [4]: 52.9 µM
- IC50 [5]: 34.4 µM

Molecule: 8,8-dimethyl-8,12b-dihydro-7b,12c-diazoniabenzo[a]aceanthrylen-12b-ol(gold(III)complex) with Phosphorous hexa fluoride
- IC50 [6]: 8.2 µM
- IC50 [7]: 3.3 µM
- IC50 [8]: 51.2 µM
- IC50 [9]: 11.9 µM
- IC50 [10]: 13.3 µM

Molecule: c1ccc(-c2ccccn2)nc1 [DIPYRIDYL]
- IC50 [11]: 44.8 µM
- IC50 [12]: > 20 µM
- IC50 [13]: 61.7 µM
- IC50 [14]: 51.9 µM
- IC50 [15]: 41.3 µM

Molecule: CISPLATIN
- IC50 [16]: 15.3 µM
- IC50 [17]: 1.3 µM
- IC50 [18]: 14.1 µM
- IC50 [19]: 1 µM
- IC50 [20]: 21.6 µM
